Laboratory results taken from ChEMBL document CHEMBL4689842, “EUbOPEN Chemogenomics Library wave 1” (2021).

What was measured:
Format in all cases: toxicity, cell-based
HEK-293T = assay: Incucyte cell viability with HEK293T; conditions: human, 10 µM, compound concentration 10 uM; also: filed as whole numbers so only -1 and 0 and 1 occur
U2OS [1] = assay: Multiplex assay against U2OS; conditions: human
Method in brief: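 Cells were classed with CellPathfinder machine-learning gating, first as Hoechst high-intensity objects or normal cells, then (normal cells) as healthy, pyknosed or fragmented nuclei, and finally (pyknosed cells) as mitotic or apoptotic. Staining of live cells at seeding used Hoechst33342, BioTracker Green Microtubule Cytoskeleton Dye, MitoTracker Red and Annexin V Alexa Fluor 680, with imaging on a CQ1 microscope at 37°C and 5% CO2 after compound addition. Tubulin, mitochondrial-mass and membrane-permeability phenotypes are per cents of healthy-nucleus cells.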

U2OS [2] = assay: Incucyte cell viability with U2OS; conditions: human, 10 µM, compound concentration 10 uM; also: filed as whole numbers so only -1 and 0 and 1 occur
[3] = 6 h, replicate number 1, timepoint 6 hours
[4] = 12 h, replicate number 1, timepoint 12 hours
[5] = 18 h, replicate number 1, timepoint 18 hours
[6] = 24 h, replicate number 1, timepoint 24 hours
[7] = 12 h, 1 µM, compound concentration 1 uM, replicate 1
[8] = 12 h, 1 µM, compound concentration 1 uM, replicate 2
[9] = 12 h, 10 µM, compound concentration 10 uM, replicate 1
[10] = 12 h, 10 µM, compound concentration 10 uM, replicate 2
[11] = 24 h, 1 µM, compound concentration 1 uM, replicate 1
[12] = 24 h, 1 µM, compound concentration 1 uM, replicate 2
[13] = 24 h, 10 µM, compound concentration 10 uM, replicate 1
[14] = 24 h, 10 µM, compound concentration 10 uM, replicate 2
[15] = 48 h, 1 µM, compound concentration 1 uM, replicate 1
[16] = 48 h, 1 µM, compound concentration 1 uM, replicate 2
[17] = 48 h, 10 µM, compound concentration 10 uM, replicate 1
[18] = 48 h, 10 µM, compound concentration 10 uM, replicate 2

SMILES: Oc1cccc(-c2nc(N3CCOCC3)c3oc4ncccc4c3n2)c1 [PI-103]
- Growth Rate (HEK-293T; [3]): 0
- Growth Rate (HEK-293T; [4]): 0
- Growth Rate (HEK-293T; [5]): 0
- Growth Rate (HEK-293T; [6]): 0
- Population Apoptotic (%) (U2OS [1]; [7]): 73%
- Population Fragmented Nuclei (%) (U2OS [1]; [7]): 20%
- Population Healthy Nuclei (%) (U2OS [1]; [7]): 67%
- Population Hoechst High Intensity Objects (%) (U2OS [1]; [7]): 11%
- Population Membrane Permeable-Phenotype (%) (U2OS [1]; [7]): 8%
- Population Mitochondria Different-Phenotype (%) (U2OS [1]; [7]): 7%
- Population Mitotic Cells (%) (U2OS [1]; [7]): 26%
- Population Normal (%) (U2OS [1]; [7]): 88%
- Population Pyknosed Nuclei (%) (U2OS [1]; [7]): 12%
- Population Tubulin-Different-Phenotype (%) (U2OS [1]; [7]): 14%
- Total Cell Count (U2OS [1]; [7]): 224
- Population Apoptotic (%) (U2OS [1]; [8]): 47%
- Population Fragmented Nuclei (%) (U2OS [1]; [8]): 10%
- Population Healthy Nuclei (%) (U2OS [1]; [8]): 63%
- Population Hoechst High Intensity Objects (%) (U2OS [1]; [8]): 5%
- Population Membrane Permeable-Phenotype (%) (U2OS [1]; [8]): 2%
- Population Mitotic Cells (%) (U2OS [1]; [8]): 52%
- Population Normal (%) (U2OS [1]; [8]): 94%
- Population Pyknosed Nuclei (%) (U2OS [1]; [8]): 26%
- Population Tubulin-Different-Phenotype (%) (U2OS [1]; [8]): 0%
- Total Cell Count (U2OS [1]; [8]): 73
- Population Apoptotic (%) (U2OS [1]; [9]): 42%
- Population Fragmented Nuclei (%) (U2OS [1]; [9]): 20%
- Population Healthy Nuclei (%) (U2OS [1]; [9]): 47%
- Population Hoechst High Intensity Objects (%) (U2OS [1]; [9]): 6%
- Population Membrane Permeable-Phenotype (%) (U2OS [1]; [9]): 35%
- Population Mitochondria Different-Phenotype (%) (U2OS [1]; [9]): 63%
- Population Mitotic Cells (%) (U2OS [1]; [9]): 57%
- Population Normal (%) (U2OS [1]; [9]): 93%
- Population Pyknosed Nuclei (%) (U2OS [1]; [9]): 31%
- Population Tubulin-Different-Phenotype (%) (U2OS [1]; [9]): 80%
- Total Cell Count (U2OS [1]; [9]): 168
- Population Apoptotic (%) (U2OS [1]; [10]): 36%
- Population Fragmented Nuclei (%) (U2OS [1]; [10]): 18%
- Population Healthy Nuclei (%) (U2OS [1]; [10]): 39%
- Population Hoechst High Intensity Objects (%) (U2OS [1]; [10]): 5%
- Population Membrane Permeable-Phenotype (%) (U2OS [1]; [10]): 33%
- Population Mitochondria Different-Phenotype (%) (U2OS [1]; [10]): 59%
- Population Mitotic Cells (%) (U2OS [1]; [10]): 63%
- Population Normal (%) (U2OS [1]; [10]): 94%
- Population Pyknosed Nuclei (%) (U2OS [1]; [10]): 41%
- Population Tubulin-Different-Phenotype (%) (U2OS [1]; [10]): 83%
- Total Cell Count (U2OS [1]; [10]): 69
- Population Apoptotic (%) (U2OS [1]; [11]): 56%
- Population Fragmented Nuclei (%) (U2OS [1]; [11]): 21%
- Population Healthy Nuclei (%) (U2OS [1]; [11]): 61%
- Population Hoechst High Intensity Objects (%) (U2OS [1]; [11]): 8%
- Population Membrane Permeable-Phenotype (%) (U2OS [1]; [11]): 7%
- Population Mitochondria Different-Phenotype (%) (U2OS [1]; [11]): 4%
- Population Mitotic Cells (%) (U2OS [1]; [11]): 43%
- Population Normal (%) (U2OS [1]; [11]): 91%
- Population Pyknosed Nuclei (%) (U2OS [1]; [11]): 16%
- Population Tubulin-Different-Phenotype (%) (U2OS [1]; [11]): 11%
- Total Cell Count (U2OS [1]; [11]): 224
- Population Apoptotic (%) (U2OS [1]; [12]): 75%
- Population Fragmented Nuclei (%) (U2OS [1]; [12]): 14%
- Population Healthy Nuclei (%) (U2OS [1]; [12]): 69%
- Population Hoechst High Intensity Objects (%) (U2OS [1]; [12]): 6%
- Population Membrane Permeable-Phenotype (%) (U2OS [1]; [12]): 3%
- Population Mitochondria Different-Phenotype (%) (U2OS [1]; [12]): 3%
- Population Mitotic Cells (%) (U2OS [1]; [12]): 25%
- Population Normal (%) (U2OS [1]; [12]): 93%
- Population Tubulin-Different-Phenotype (%) (U2OS [1]; [12]): 1%
- Total Cell Count (U2OS [1]; [12]): 73
- Population Apoptotic (%) (U2OS [1]; [13]): 54%
- Population Fragmented Nuclei (%) (U2OS [1]; [13]): 25%
- Population Healthy Nuclei (%) (U2OS [1]; [13]): 40%
- Population Hoechst High Intensity Objects (%) (U2OS [1]; [13]): 10%
- Population Membrane Permeable-Phenotype (%) (U2OS [1]; [13]): 20%
- Population Mitochondria Different-Phenotype (%) (U2OS [1]; [13]): 62%
- Population Mitotic Cells (%) (U2OS [1]; [13]): 45%
- Population Normal (%) (U2OS [1]; [13]): 89%
- Population Pyknosed Nuclei (%) (U2OS [1]; [13]): 34%
- Population Tubulin-Different-Phenotype (%) (U2OS [1]; [13]): 74%
- Total Cell Count (U2OS [1]; [13]): 196
- Population Apoptotic (%) (U2OS [1]; [14]): 50%
- Population Fragmented Nuclei (%) (U2OS [1]; [14]): 28%
- Population Healthy Nuclei (%) (U2OS [1]; [14]): 24%
- Population Hoechst High Intensity Objects (%) (U2OS [1]; [14]): 4%
- Population Membrane Permeable-Phenotype (%) (U2OS [1]; [14]): 44%
- Population Mitochondria Different-Phenotype (%) (U2OS [1]; [14]): 75%
- Population Mitotic Cells (%) (U2OS [1]; [14]): 49%
- Population Normal (%) (U2OS [1]; [14]): 95%
- Population Pyknosed Nuclei (%) (U2OS [1]; [14]): 47%
- Population Tubulin-Different-Phenotype (%) (U2OS [1]; [14]): 89%
- Total Cell Count (U2OS [1]; [14]): 80
- Population Apoptotic (%) (U2OS [1]; [15]): 70%
- Population Fragmented Nuclei (%) (U2OS [1]; [15]): 18%
- Population Healthy Nuclei (%) (U2OS [1]; [15]): 64%
- Population Hoechst High Intensity Objects (%) (U2OS [1]; [15]): 7%
- Population Membrane Permeable-Phenotype (%) (U2OS [1]; [15]): 7%
- Population Mitochondria Different-Phenotype (%) (U2OS [1]; [15]): 6%
- Population Mitotic Cells (%) (U2OS [1]; [15]): 29%
- Population Normal (%) (U2OS [1]; [15]): 92%
- Population Pyknosed Nuclei (%) (U2OS [1]; [15]): 17%
- Population Tubulin-Different-Phenotype (%) (U2OS [1]; [15]): 16%
- Total Cell Count (U2OS [1]; [15]): 222
- Population Apoptotic (%) (U2OS [1]; [16]): 63%
- Population Fragmented Nuclei (%) (U2OS [1]; [16]): 10%
- Population Healthy Nuclei (%) (U2OS [1]; [16]): 75%
- Population Hoechst High Intensity Objects (%) (U2OS [1]; [16]): 4%
- Population Membrane Permeable-Phenotype (%) (U2OS [1]; [16]): 8%
- Population Mitochondria Different-Phenotype (%) (U2OS [1]; [16]): 4%
- Population Mitotic Cells (%) (U2OS [1]; [16]): 36%
- Population Normal (%) (U2OS [1]; [16]): 95%
- Population Pyknosed Nuclei (%) (U2OS [1]; [16]): 13%
- Population Tubulin-Different-Phenotype (%) (U2OS [1]; [16]): 8%
- Total Cell Count (U2OS [1]; [16]): 72
- Population Apoptotic (%) (U2OS [1]; [17]): 70%
- Population Fragmented Nuclei (%) (U2OS [1]; [17]): 35%
- Population Healthy Nuclei (%) (U2OS [1]; [17]): 26%
- Population Hoechst High Intensity Objects (%) (U2OS [1]; [17]): 15%
- Population Membrane Permeable-Phenotype (%) (U2OS [1]; [17]): 37%
- Population Mitochondria Different-Phenotype (%) (U2OS [1]; [17]): 48%
- Population Mitotic Cells (%) (U2OS [1]; [17]): 29%
- Population Normal (%) (U2OS [1]; [17]): 84%
- Population Pyknosed Nuclei (%) (U2OS [1]; [17]): 38%
- Population Tubulin-Different-Phenotype (%) (U2OS [1]; [17]): 56%
- Total Cell Count (U2OS [1]; [17]): 215
- Population Apoptotic (%) (U2OS [1]; [18]): 68%
- Population Fragmented Nuclei (%) (U2OS [1]; [18]): 26%
- Population Hoechst High Intensity Objects (%) (U2OS [1]; [18]): 12%
- Population Membrane Permeable-Phenotype (%) (U2OS [1]; [18]): 85%
- Population Mitochondria Different-Phenotype (%) (U2OS [1]; [18]): 77%
- Population Mitotic Cells (%) (U2OS [1]; [18]): 31%
- Population Normal (%) (U2OS [1]; [18]): 87%
- Population Pyknosed Nuclei (%) (U2OS [1]; [18]): 47%
- Population Tubulin-Different-Phenotype (%) (U2OS [1]; [18]): 88%
- Total Cell Count (U2OS [1]; [18]): 86
- Growth Rate (U2OS [2]; 0 h, replicate number 1, timepoint 0 hours): 0
- Growth Rate (U2OS [2]; [3]): 1
- Growth Rate (U2OS [2]; [4]): 1
- Growth Rate (U2OS [2]; [5]): 0
- Growth Rate (U2OS [2]; 18 h, replicate number 2, timepoint 18 hours): 1
- Growth Rate (U2OS [2]; [6]): 0
- Growth Rate (U2OS [2]; 24 h, replicate number 2, timepoint 24 hours): 1
